Reference: ChEMBL document CHEMBL4346736, “Anti-proliferative activity and structure-activity relationship of honokiol derivatives” (Bioorg Med Chem, 2019)

Columns and labels:
K562 [1] = test: Antiproliferative activity against human K562 cells after 48 hrs by MTT assay; type: functional, cell-based; details: K562, 48 h
Method in brief: (§1)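 Cells from the Institute of Cell Biology, CAS (Shanghai), grown in RPMI-1640 with 10% FBS and 100 U/mL penicillin-streptomycin at 37 °C under 5% CO2. Cells were exposed to compounds for 48 h, and viability was read by MTT (or MTS). IC50, the concentration giving 50% inhibition, was calculated by the Logit method. Data are representative of 3 independent experiments.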

A549 [2] = test: Antiproliferative activity against human A549 cells after 48 hrs by MTT assay; type: functional, cell-based; details: A549, 48 h; method in brief: as §1
HepG2 [3] = test: Antiproliferative activity against human HepG2 cells after 48 hrs by MTT assay; type: functional, cell-based; details: HepG2, 48 h; method in brief: as §1
HUVEC = test: Antiproliferative activity against human HUVEC cells after 48 hrs by MTT assay; type: cell-based; method in brief: as §1
[4] = Selectivity index, ratio of IC50 for HUVEC to IC50 for human K562 cells; type: toxicity; details: HUVEC versus K562 cells, read-out: Ratio IC50
Method in brief: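 K562 tumor cells and HUVEC grown in RPMI-1640 with 10% FBS and penicillin-streptomycin at 37 °C under 5% CO2. Viability was read by MTT or MTS assay, with tumor cells exposed to compounds for 48 h. IC50 values came from the Logit method across 3 independent experiments. The index is HUVEC IC50 divided by K562 IC50.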

[5] = Partition coefficient, log P of the compound; type: physicochemical; details: octanol/water
HepG2 [6] = test: Antiproliferative activity against human HepG2 cells; type: functional, cell-based; method in brief: as §1
K562 [7] = test: Antiproliferative activity against human K562 cells; type: functional, cell-based; method in brief: as §1
HepG2 [8] = test: Antiproliferative activity against human HepG2 cells after 72 hrs by MTT assay; type: functional, cell-based; details: HepG2, 72 h
HCT-116 = test: Antiproliferative activity against human HCT116 cells after 72 hrs by MTT assay; type: functional, cell-based; details: HCT-116, 72 h
NCI-H1975 = test: Antiproliferative activity against human NCI-H1975 cells after 72 hrs by MTT assay; type: functional, cell-based; details: NCI-H1975, 72 h
A549 [9] = test: Antiproliferative activity against human A549 cells by MTT assay; type: functional, cell-based; method in brief: as §1
K562 [10] = test: Antiproliferative activity against human K562 cells by MTT assay; type: functional, cell-based; method in brief: as §1
[11] = Antiproliferative activity against human SPCA1 cells by MTT assay; type: functional, cell-based

C=CCc1cc2c(c(-c3cc(CC=C)c4c(c3)NC(=O)CO4)c1)OCC(=O)N2
IC50 (K562 [1]): 7.08 µM | IC50 (A549 [2]): 37 µM | IC50 (HepG2 [3]): 27.4 µM | IC50 (HUVEC): 82.1 µM | selectivity ratio [4]: 11.6 | logP [5]: 3.29

CCCc1cc(C)c(O)c(-c2cc(C)c(O)c(CCC)c2)c1
IC50 (K562 [1]): 26.2 µM | IC50 (A549 [2]): 29.2 µM | IC50 (HepG2 [3]): 34.5 µM | logP [5]: 6.51

C=CCc1cc(N=O)c(O)c(-c2cc(CC=C)c(O)c(N=O)c2)c1
IC50 (K562 [1]): > 128 µM | IC50 (A549 [2]): > 128 µM | IC50 (HepG2 [3]): > 128 µM | logP [5]: 4.45

C=CCc1cc(-c2ccc3c(c2)OCCO3)ccc1OC
logP [5]: 4.05

C=CCc1cc(/C=N\c2ccc(N)cc2)c(O)c(-c2ccc(O)c(CC=C)c2)c1
logP [5]: 5.54

C=CCc1cc(CN2CCC(N)CC2)c(O)c(-c2cc(CC=C)c(O)c(CN3CCC(N)CC3)c2)c1
IC50 (HepG2 [6]): 17 µM | IC50 (K562 [7]): 9.1 µM | logP [5]: 2.79

C=CCc1ccc(O)c(-c2cc(CC=C)c3oncc3c2)c1
logP [5]: 4.78

C=CCc1cc(CN2CCN(C)CC2)c(O)c(-c2cc(CC=C)c(O)c(CN3CCN(C)CC3)c2)c1
IC50 (HepG2 [6]): > 40 µM | IC50 (K562 [7]): > 40 µM | logP [5]: 4.04

C=CCc1cc(/C=N\c2ccccc2)c(O)c(-c2ccc(O)c(CC=C)c2)c1
logP [5]: 6.47

C=CCc1ccc(O)c(-c2ccc(O)c(/C=C\C)c2)c1
IC50 (HepG2 [8]): 31.6 µM | IC50 (HCT-116): 19.9 µM | IC50 (NCI-H1975): 39.8 µM | logP [5]: 5.1

C=CCc1ccc(O)c(-c2ccc3c(c2)CC(C)O3)c1 (centres undefined)
IC50 (K562 [1]): 126 µM | IC50 (A549 [2]): 116 µM | IC50 (HepG2 [3]): 126 µM | logP [5]: 4.65

C=CCc1cc(/C=N/O)c(O)c(-c2ccc(O)c(CC=C)c2)c1
logP [5]: 5.35

C=CCc1cc(N)c(O)c(-c2cc(N)c(O)c(CC=C)c2)c1
IC50 (K562 [1]): > 128 µM | IC50 (A549 [2]): > 128 µM | IC50 (HepG2 [3]): > 128 µM | logP [5]: 3.62

C=CCc1cc(CN(C)C)c(O)c(-c2cc(CC=C)c(O)c(CN(C)C)c2)c1
IC50 (K562 [1]): 31.6 µM | IC50 (A549 [2]): 60.8 µM | IC50 (HepG2 [3]): 47.5 µM | logP [5]: 4.26

OCC(O)Cc1ccc(O)c(-c2ccc(O)c(CC(O)CO)c2)c1 (centres undefined)
IC50 (K562 [1]): > 128 µM | IC50 (A549 [2]): > 128 µM | IC50 (HepG2 [3]): > 128 µM | logP [5]: 1.16

C=CCc1cc(NC(=O)C=C)c(O)c(-c2cc(CC=C)c(O)c(NC(=O)C=C)c2)c1
IC50 (K562 [1]): 5.04 µM | IC50 (A549 [2]): 16.6 µM | IC50 (HepG2 [3]): 19.1 µM | IC50 (HUVEC): 57.8 µM | selectivity ratio [4]: 11.5 | logP [5]: 4.3

C=CCc1ccc(O)c(-c2ccc(O)c(CC(CO)OC)c2)c1 (centres undefined)
IC50 (HepG2 [8]): > 40 µM | IC50 (HCT-116): > 40 µM | IC50 (NCI-H1975): > 40 µM | logP [5]: 3.7

C=CCc1cc(NC(C)=O)c(O)c(-c2cc(CC=C)c(O)c(NC(C)=O)c2)c1
IC50 (K562 [1]): > 128 µM | IC50 (A549 [2]): > 128 µM | IC50 (HepG2 [3]): > 128 µM | logP [5]: 3.09

CCCc1ccc(O)c(-c2ccc3c(c2)CC(C)O3)c1 (centres undefined)
IC50 (K562 [1]): 72.9 µM | IC50 (A549 [2]): 96.1 µM | IC50 (HepG2 [3]): 122 µM | logP [5]: 5.13

C=CCc1cc(-c2ccc3c(c2)OCCO3)ccc1O
logP [5]: 3.98

C=CCc1cc(-c2ccc3c(c2)OCO3)ccc1O
logP [5]: 4.36

C=CCc1cc(/C=N/O)c(O)c(-c2cc(/C=N/O)c(O)c(CC=C)c2)c1
logP [5]: 5.49

C=CCc1ccc(O)c(-c2cc(CC=C)c(O)c(C(C)(C)C)c2)c1
IC50 (K562 [1]): 32.5 µM | IC50 (A549 [2]): 25.7 µM | IC50 (HepG2 [3]): 31.1 µM | logP [5]: 6.43

C=CCc1cc(-c2cc(CC=C)c(O)c([N+](=O)[O-])c2)c(O)c([N+](=O)[O-])c1
IC50 (K562 [1]): > 128 µM | IC50 (A549 [2]): > 128 µM | IC50 (HepG2 [3]): > 128 µM | logP [5]: 4.57

C=CCc1cc(/C=N/Nc2ccccc2)c(O)c(-c2ccc(O)c(CC=C)c2)c1
logP [5]: 7.76

C=CCc1ccc(O)c(-c2cc(/C=N/O)c(O)c(CC=C)c2)c1
logP [5]: 5.14

C=CCc1ccc(O)c(-c2cc(/C=C3\SC(=O)NC3=O)c(O)c(CC=C)c2)c1
logP [5]: 4.27

C=CCc1ccc(O)c(-c2cc(/C=C(\C#N)C(=O)OCC)c(O)c(CC=C)c2)c1
logP [5]: 5.23

C=CCc1cc(/C=C2\SC(=O)NC2=O)c(O)c(-c2cc(/C=C3\SC(=O)NC3=O)c(O)c(CC=C)c2)c1
logP [5]: 3.74

C=CCc1cc(/C=C(\C#N)C(=O)OCC)c(O)c(-c2ccc(O)c(CC=C)c2)c1
logP [5]: 5.44

C=CCc1cc(C=O)c(O)c(-c2cc(C=O)c(O)c(CC=C)c2)c1
IC50 (A549 [9]): > 77.6 µM | IC50 (K562 [10]): 32.6 µM | IC50 [11]: 31.4 µM | logP [5]: 4.23

C=CCc1cc(C=O)c(O)c(-c2ccc(O)c(CC=C)c2)c1
IC50 (A549 [9]): > 85 µM | IC50 (K562 [10]): 54.6 µM | logP [5]: 4.72

C=CCc1cc(/C=N/CCN)c(O)c(-c2ccc(O)c(CC=C)c2)c1
logP [5]: 3.57

C=CCc1cc(/C=C2\SC(=O)NC2=O)c(O)c(-c2ccc(O)c(CC=C)c2)c1
logP [5]: 4.48

C=CCc1ccc(OC)c(-c2ccc(OC)c(CC=C)c2)c1
logP [5]: 5.35

C=CCc1ccc(OC)c(-c2ccc(O)c(CC=C)c2)c1
logP [5]: 5.28

C=CCc1ccc(Oc2cc(CC=C)ccc2O)cc1 [ISOMAGNOLOL]
logP [5]: 4.82

C=CCc1ccc(O)c(-c2cc(CC=C)ccc2O)c1 [MAGNOLOL]
logP [5]: 4.8

C=CCc1ccc(O)c(-c2ccc(OC)c(CC=C)c2)c1 [METHYLHONOKIOL]
logP [5]: 5.07
